In ChEMBL document CHEMBL1909601, “Synthesis and structure-activity relationship studies of dihydronaphthyridinediones as a novel structural class of potent and selective PDE7 inhibitors” (Bioorg Med Chem Lett, 2011):

Key:
[1] = biological target: 3',5'-cyclic-AMP phosphodiesterase 4A (Homo sapiens, UniProt P27815); assay: Inhibition of human recombinant PDE4A4 expressed in baculovirus infected insect Sf21 cells after 30 mins by scintillation proximity assay
Outline: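 Full-length human recombinant enzyme expressed in baculovirus-infected Sf21 cells. Scintillation proximity assay with 500 nM [3H]-cAMP substrate in 80 mM Tris/10 mM MgSO4, pH 7.4. Incubated 30 min at 37 °C, then SPA beads added and plates counted. Background taken in presence of 10 µM rolipram. IC50 reported.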

[2] = biological target: High affinity 3',5'-cyclic-AMP phosphodiesterase 7A (Homo sapiens, UniProt Q13946); assay: Inhibition of human recombinant PDE7A1 expressed in baculovirus infected insect Sf21 cells after 30 mins by scintillation proximity assay
Sequence of High affinity 3',5'-cyclic-AMP phosphodiesterase 7A (Q13946 whole entry): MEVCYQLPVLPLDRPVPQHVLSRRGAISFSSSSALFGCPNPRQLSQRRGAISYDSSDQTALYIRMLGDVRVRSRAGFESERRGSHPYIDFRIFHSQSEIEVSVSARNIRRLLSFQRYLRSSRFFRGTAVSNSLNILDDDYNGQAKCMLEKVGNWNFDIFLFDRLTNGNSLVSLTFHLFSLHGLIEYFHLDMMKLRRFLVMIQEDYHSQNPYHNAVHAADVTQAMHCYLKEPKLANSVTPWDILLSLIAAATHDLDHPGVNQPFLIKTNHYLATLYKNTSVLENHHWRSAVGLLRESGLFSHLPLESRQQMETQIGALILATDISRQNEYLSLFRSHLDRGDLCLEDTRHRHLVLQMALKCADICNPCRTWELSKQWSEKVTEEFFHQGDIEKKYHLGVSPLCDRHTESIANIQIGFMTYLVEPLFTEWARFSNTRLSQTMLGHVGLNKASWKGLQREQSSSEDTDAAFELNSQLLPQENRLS
Outline: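 Full-length human recombinant PDE7A1 produced in baculovirus-infected Sf21 cells. SPA read-out with [3H]-cAMP at 20 nM in 80 mM Tris/10 mM MgSO4, pH 7.4. Reaction run 30 min at 37 °C before bead addition and scintillation counting. Background measured without enzyme. IC50 derived.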

Sequence of 3',5'-cyclic-AMP phosphodiesterase 4A (P27815 whole entry): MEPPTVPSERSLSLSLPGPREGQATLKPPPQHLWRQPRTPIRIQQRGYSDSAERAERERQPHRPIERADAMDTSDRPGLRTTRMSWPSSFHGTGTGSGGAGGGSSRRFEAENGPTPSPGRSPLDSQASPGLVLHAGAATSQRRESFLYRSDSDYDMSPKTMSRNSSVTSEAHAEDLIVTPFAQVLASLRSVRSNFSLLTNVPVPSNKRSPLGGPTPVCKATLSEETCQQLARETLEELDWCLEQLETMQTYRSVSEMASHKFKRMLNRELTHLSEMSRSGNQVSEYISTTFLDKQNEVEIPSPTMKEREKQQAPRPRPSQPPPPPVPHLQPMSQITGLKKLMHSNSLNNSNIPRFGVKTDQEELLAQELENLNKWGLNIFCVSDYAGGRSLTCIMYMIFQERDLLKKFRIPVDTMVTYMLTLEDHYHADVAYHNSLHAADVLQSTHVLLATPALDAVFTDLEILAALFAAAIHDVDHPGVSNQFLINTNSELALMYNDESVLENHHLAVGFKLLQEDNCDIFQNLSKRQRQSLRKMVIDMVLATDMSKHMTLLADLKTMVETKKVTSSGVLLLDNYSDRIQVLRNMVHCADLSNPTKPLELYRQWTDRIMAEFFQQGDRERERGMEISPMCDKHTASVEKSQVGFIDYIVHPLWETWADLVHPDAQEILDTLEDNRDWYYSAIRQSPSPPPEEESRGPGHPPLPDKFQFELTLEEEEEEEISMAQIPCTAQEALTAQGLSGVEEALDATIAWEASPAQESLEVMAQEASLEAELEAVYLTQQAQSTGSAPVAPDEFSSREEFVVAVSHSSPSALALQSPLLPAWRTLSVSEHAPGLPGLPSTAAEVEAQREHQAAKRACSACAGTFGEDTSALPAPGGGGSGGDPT

SMILES | IC50 [1] | IC50 [2]
O=C(Nc1ccc(N2CCOCC2)cc1)c1cn(Cc2c(F)c(F)cc(F)c2F)c2ccc(=O)[nH]c2c1=O | 3560 nM | 317 nM
O=C(Nc1ccc(N2CCOCC2)cc1)c1cn(Cc2c(Cl)cccc2Cl)c2ccc(=O)[nH]c2c1=O | > 1000 nM | 165 nM
COc1cc(NC(=O)c2cn(Cc3c(F)cccc3Cl)c3ccc(=O)[nH]c3c2=O)cc(OC)c1OC | > 1000 nM | 33 nM
COc1cc(NC(=O)c2cn(Cc3ccccc3Br)c3ccc(=O)[nH]c3c2=O)cc(OC)c1OC | > 1000 nM | > 1000 nM
Nc1ccc(NC(=O)c2cn(Cc3c(F)cccc3F)c3ccc(=O)[nH]c3c2=O)cc1 | 477 nM | 104 nM
COc1ccc2c(n1)c(=O)c(C(=O)Nc1ccc(N3CCOCC3)cc1)cn2Cc1c(F)cccc1F | > 5000 nM | > 5000 nM
CNC(=O)c1ccc(NC(=O)c2cn(Cc3c(F)cccc3Cl)c3ccc(=O)[nH]c3c2=O)cc1 | 156 nM | 18 nM
COc1cc(NC(=O)c2cn(Cc3c(F)cccc3F)c3ccc(=O)[nH]c3c2=O)cc(OC)c1OC | 516 nM | 18 nM
CS(=O)(=O)c1ccc(NC(=O)c2cn(Cc3c(F)cccc3F)c3ccc(=O)[nH]c3c2=O)cc1 | > 1000 nM | 27 nM
O=C(Nc1ccccc1)c1cn(Cc2c(F)cccc2F)c2ccc(=O)[nH]c2c1=O | 1330 nM | 94 nM
O=C(Nc1ccc(S(=O)(=O)Nc2nccs2)cc1)c1cn(Cc2c(F)cccc2F)c2ccc(=O)[nH]c2c1=O | 481 nM | 25 nM
CSc1ccc(NC(=O)c2cn(Cc3c(F)cccc3F)c3ccc(=O)[nH]c3c2=O)cc1 | > 1000 nM | 86 nM
COc1cc(NC(=O)c2cn(Cc3ccccc3F)c3ccc(=O)[nH]c3c2=O)cc(OC)c1OC | > 1000 nM | 206 nM
COc1cc(NC(=O)c2cn(Cc3ccc(F)cc3)c3ccc(=O)[nH]c3c2=O)cc(OC)c1OC | > 1000 nM | 868 nM
O=C(Nc1ccc(N2CCOCC2)cc1)c1cn(Cc2ccccc2C(F)(F)F)c2ccc(=O)[nH]c2c1=O | > 1000 nM | > 1000 nM
NC(=O)c1ccc(NC(=O)c2cn(Cc3c(F)cccc3F)c3ccc(=O)[nH]c3c2=O)cc1 | 201 nM | 49 nM
O=C(O)Cc1ccc(NC(=O)c2cn(Cc3c(F)cccc3F)c3ccc(=O)[nH]c3c2=O)cc1 | > 1000 nM | 176 nM
COc1ccc(NC(=O)c2cn(Cc3c(F)cccc3Cl)c3ccc(=O)[nH]c3c2=O)cc1Cl | > 1000 nM | 34 nM
CNc1ccc(NC(=O)c2cn(Cc3c(F)cccc3F)c3ccc(=O)[nH]c3c2=O)cc1 | 994 nM | 82 nM
O=C(Nc1ccc(OC(F)(F)F)cc1)c1cn(Cc2c(F)cccc2F)c2ccc(=O)[nH]c2c1=O | > 1000 nM | 90 nM
N#Cc1cccc(NC(=O)c2cn(Cc3c(F)cccc3F)c3ccc(=O)[nH]c3c2=O)c1 | > 1000 nM | 1070 nM
O=C(Nc1ccc(N2CCOCC2)cc1)c1cn(Cc2ccc(OC(F)(F)F)cc2)c2ccc(=O)[nH]c2c1=O | > 1000 nM | > 1000 nM
O=C(Nc1ccc(N2CCOCC2)cc1)c1cn(Cc2c(F)cccc2F)c2ccc(=O)[nH]c2c1=O | 506 nM | 22 nM
O=C(NCc1ccncc1)c1ccc(NC(=O)c2cn(Cc3c(F)cccc3F)c3ccc(=O)[nH]c3c2=O)cc1 | 430 nM | 20 nM
COc1cc(NC(=O)c2cn(Cc3ccc(F)cc3Cl)c3ccc(=O)[nH]c3c2=O)cc(OC)c1OC | > 1000 nM | 192 nM
CC(=O)Nc1ccc(NC(=O)c2cn(Cc3c(F)cccc3F)c3ccc(=O)[nH]c3c2=O)cc1 | 362 nM | 24 nM

Other lines, results leading:

IC50 [1] | IC50 [2] | SMILES
> 1000 nM | > 1000 nM | O=C(Nc1ccc(N2CCOCC2)cc1)c1cn(Cc2cc(F)cc(F)c2)c2ccc(=O)[nH]c2c1=O
979 nM | 88 nM | COc1cc(NC(=O)c2cn(Cc3c(Cl)cccc3Cl)c3ccc(=O)[nH]c3c2=O)cc(OC)c1OC
568 nM | 71 nM | O=C(Nc1ccc(OC(F)F)cc1)c1cn(Cc2c(F)cccc2F)c2ccc(=O)[nH]c2c1=O
> 1000 nM | 212 nM | COc1cc(NC(=O)c2cn(Cc3c(F)cccc3F)c3ccc(=O)[nH]c3c2=O)cc(OC)c1
1060 nM | 188 nM | O=C(Nc1ccc(C(=O)N2CCOCC2)cc1)c1cn(Cc2c(F)cccc2F)c2ccc(=O)[nH]c2c1=O
> 1000 nM | 179 nM | O=C(Nc1ccc(F)cc1)c1cn(Cc2c(F)cccc2F)c2ccc(=O)[nH]c2c1=O
> 1000 nM | 178 nM | COc1cc(NC(=O)c2cn(Cc3ccccc3Cl)c3ccc(=O)[nH]c3c2=O)cc(OC)c1OC
> 1000 nM | 96 nM | N#Cc1ccc(NC(=O)c2cn(Cc3c(F)cccc3F)c3ccc(=O)[nH]c3c2=O)cc1
1520 nM | 200 nM | O=C(O)c1ccc(NC(=O)c2cn(Cc3c(F)cccc3F)c3ccc(=O)[nH]c3c2=O)cc1
471 nM | 66 nM | CN(C)c1ccc(NC(=O)c2cn(Cc3c(F)cccc3F)c3ccc(=O)[nH]c3c2=O)cc1
> 5000 nM | 2380 nM | O=C(Nc1ccc(N2CCOCC2)cc1)c1cn(Cc2ccc(F)cc2)c2ccc(=O)[nH]c2c1=O
379 nM | 823 nM | O=C(Nc1ccc(N2CCOCC2)cc1)c1cn(Cc2c(F)cccc2F)c2cccnc2c1=O
> 1000 nM | 300 nM | O=C(Nc1ccc(C(F)(F)F)cc1)c1cn(Cc2c(F)cccc2F)c2ccc(=O)[nH]c2c1=O
> 1000 nM | 151 nM | COc1ccc(NC(=O)c2cn(Cc3c(F)cccc3F)c3ccc(=O)[nH]c3c2=O)cc1
442 nM | 46 nM | CCN(CC)c1ccc(NC(=O)c2cn(Cc3c(F)cccc3F)c3ccc(=O)[nH]c3c2=O)cc1
458 nM | 34 nM | NS(=O)(=O)c1ccc(NC(=O)c2cn(Cc3c(F)cccc3F)c3ccc(=O)[nH]c3c2=O)cc1
> 1000 nM | > 1000 nM | O=C(Nc1ccc(N2CCOCC2)cc1)c1cn(Cc2ccc(F)cc2F)c2ccc(=O)[nH]c2c1=O
219 nM | > 1000 nM | O=C(Nc1c(F)cccc1F)c1cn(Cc2c(F)cccc2F)c2ccc(=O)[nH]c2c1=O
> 1000 nM | 105 nM | O=C(Nc1ccc(O)cc1)c1cn(Cc2c(F)cccc2F)c2ccc(=O)[nH]c2c1=O
> 1000 nM | 712 nM | O=C(Nc1ccc(N2CCOCC2)cc1)c1cn(Cc2ccccc2)c2ccc(=O)[nH]c2c1=O
> 1000 nM | 266 nM | Cc1ccccc1Cn1cc(C(=O)Nc2ccc(N3CCOCC3)cc2)c(=O)c2[nH]c(=O)ccc21
274 nM | 32 nM | O=C(Nc1ccc(S(=O)(=O)Nc2nccs2)cc1)c1cn(Cc2c(F)cccc2Cl)c2ccc(=O)[nH]c2c1=O
> 1000 nM | 767 nM | O=C(Nc1ccc(N2CCOCC2)cc1)c1cn(Cc2ccccc2Cl)c2ccc(=O)[nH]c2c1=O
> 1000 nM | 124 nM | O=C(Nc1ccc(N2CCCCC2)cc1)c1cn(Cc2c(F)cccc2F)c2ccc(=O)[nH]c2c1=O
560 nM | 29 nM | CNC(=O)c1ccc(NC(=O)c2cn(Cc3c(F)cccc3F)c3ccc(=O)[nH]c3c2=O)cc1
> 1000 nM | 686 nM | COc1cc(NC(=O)c2cn(Cc3ccccc3)c3ccc(=O)[nH]c3c2=O)cc(OC)c1OC
